Experimental data of several laboratories.
Compare with care: the assays were run in different laboratories.
Target: Eukaryotic translation initiation factor 2-alpha kinase 1 (EIF2AK1, Homo sapiens, UniProt Q9BQI3)

Structure (SMILES) | test | conditions | remaining binding [%]
CN(CCCC(F)(F)F)c1nccc(-c2cnn3ncccc23)n1 | binding | 1 µM | 100
O=C(Nc1c[nH]nc1C(=O)NC1CCNCC1)c1cc(F)cc(F)c1 | binding, competition with immobilised ligand | 1 µM | 91
C[C@@H]1CCN(c2nccc(-c3cnn4ncccc34)n2)C1 | binding | 1 µM | 79
COc1cnc(Nc2cccc(S(N)(=O)=O)c2)nc1N1CCN(c2ccccc2)C(=O)C1 | binding, competition with immobilised ligand | 1 µM | 89
O=C(NCc1ncc(C(F)(F)F)cc1Cl)c1ccc2c(c1)C1(CCS(=O)(=O)CC1)[C@H](C1CC1)N2S(=O)(=O)c1ccc(F)cc1 | cell-free assay, competition with immobilised ligand | 1 µM | 86
O=C(c1ccc(Nc2ncc(Cl)c(-c3cc4ccccc4s3)n2)cc1)N1CCC(N2CCCC2)CC1 | binding, competition with immobilised ligand | 1 µM | 90
C=CC(=O)N1CCC(C(=O)NCC(=O)N2CCN(c3nc(-c4cnc(N)nc4C(F)F)nc(N4CCOCC4)n3)CC2)CC1 | binding, competition with immobilised ligand | 1 µM | 94
CC(=O)C1=C(C)N(c2cccc(C(F)(F)F)c2)C(=O)N[C@@H]1c1ccc(C#N)nc1 | cell-free assay, competition with immobilised ligand | 1 µM | 100
CNC(=O)[C@@H]1CC[C@@H](n2c(-c3ccc4cnccc4c3)nc3ccc(C(=O)NCc4cccc(C(N)=O)c4)cc32)C1 | binding, competition with immobilised ligand | 1 µM | 100
N[C@H]1CCN(c2nccc(-c3cnn4ncccc34)n2)C1 | binding | 1 µM | 78
C[C@H](c1ccc(F)cc1)N(Cc1cccc(C(=O)O)c1)C(=O)c1cnc2ccccc2c1 | cell-free assay, competition with immobilised ligand | 1 µM | 84
CN(C)c1nccc(-c2cnc3ncccn23)n1 | binding | 1 µM | 69
FC(F)(F)c1ccc2c(c1)nc(-c1cccnc1)n2C1CC1 | cell-free assay, competition with immobilised ligand | 1 µM | 100
O=C(c1ccc(Nc2nccc(-c3cc4ccccc4s3)n2)cc1)N1CCC(N2CCCC2)CC1 | binding, competition with immobilised ligand | 1 µM | 100
CN(C)c1nccc(-c2cnn3ncccc23)n1 | binding | 1 µM | 100
Nc1ncc2c(n1)-c1c([nH]c3ccc(C#CC4CC4)cc13)CCCC2 | binding, competition with immobilised ligand | 1 µM | 80
CS(=O)(=O)c1cc(C2(NC(=O)c3cncc4c3cnn4-c3ccc(F)cc3)CC2)ccn1 | cell-free assay, competition with immobilised ligand | 1 µM | 73
CN(c1nccc(-c2cnn3ncccc23)n1)C1CC1 | binding | 1 µM | 100
CN1CCN(c2cnc3c(C4CCN(C(=O)c5ccc(OC(F)(F)F)cc5N)CC4)ncnc3c2)CC1 | cell-free assay, competition with immobilised ligand | 1 µM | 100
O=C(NCCCN1CCOCC1)c1ccc(Nc2nccc(-c3cc4ccccc4s3)n2)cc1 | binding, competition with immobilised ligand | 1 µM | 100
CO[C@@H](C)c1c(Nc2ccc([C@H](N(C)C(=O)C3CCS(=O)(=O)CC3)C(F)(F)F)cc2)cnc2cc(Cl)nn12 | cell-free assay, competition with immobilised ligand | 1 µM | 100
COc1ncc2cc3ccccc3nc2c1C#N | cell-free assay, competition with immobilised ligand | 5 µM | 100
